≈ marks a conversion by molar mass, not a printed value.
How the values were obtained:
Format in all cases: functional
Escherichia coli [1] = experiment: Tested in vitro against Escherichia coli Vogel. by gradient-plate test
In short: (§1)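 Antibacterial testing in vitro by gradient-plate test. Read-out was the minimum inhibitory concentration, with values exceeding 25 reported as >25.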

Plasmodium berghei [2] = experiment: Antimalarial activity as change in MST for drug-sensitive Plasmodium berghei infected mice (Mus musculus) at 40 mg/kg subcutaneous dose over 72 hr
Plasmodium berghei [3] = experiment: Antimalarial activity as change in MST for drug-sensitive Plasmodium berghei infected mice (Mus musculus) at 80 mg/kg subcutaneous dose over 72 hr
Plasmodium berghei [4] = experiment: Antimalarial activity as change in MST for drug-sensitive Plasmodium berghei infected mice (Mus musculus) at 640 mg/kg subcutaneous dose over 72 hr
Plasmodium berghei [5] = experiment: Antimalarial activity as change in MST against drug-sensitive Plasmodium berghei infected mice (Mus musculus) at 20 mg/kg subcutaneous dose after 72h
Plasmodium berghei [6] = experiment: Antimalarial activity as change in MST against drug-sensitive Plasmodium berghei infected mice (Mus musculus) at 320 mg/kg subcutaneous dose after 72 hr
Plasmodium berghei [7] = experiment: Antimalarial activity as change in MST against drug-sensitive Plasmodium berghei infected mice (Mus musculus) at 160 mg/kg subcutaneous dose after 72h
Shigella sonnei = experiment: In vitro antibacterial activity against Shigella sonnei C-10.; in short: as §1
Staphylococcus aureus [8] = experiment: In vitro antibacterial activity against […] U.C-76.; in short: as §1
Enterococcus faecalis = experiment: In vitro antibacterial activity against Streptococcus faecalis MGH-2.; in short: as §1
Staphylococcus aureus [9] = experiment: In vitro antibacterial activity against […] S 18713.; in short: as §1
Pseudomonas aeruginosa [10] = experiment: In vitro against Pseudomonas aeruginosa 28. by gradient-plate test; in short: as §1
Plasmodium berghei [11] = experiment: Antimalarial activity as change in MST for drug-sensitive Plasmodium berghei infected mice (Mus musculus) at 40 mg/kg subcutaneous dose over 72hr
Plasmodium berghei [12] = experiment: Antimalarial activity as change in MST for drug-sensitive Plasmodium berghei infected mice (Mus musculus) at 80mg/kg subcutaneous dose over 72h
[13] = test system: Mycobacterium tuberculosis; experiment: In vitro antibacterial activity against Mycobacterium tuberculosis H37Rv.
In short: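 Mycobacterium tuberculosis tested in vitro by gradient-plate test; minimum inhibitory concentration reported.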

Escherichia coli [14] = experiment: Compound was tested in vitro against Escherichia coli Vogel. by gradient-plate test.; in short: as §1
Plasmodium berghei [15] = experiment: Antimalarial activity as survivor numbers at day 60 for drug-sensitive Plasmodium berghei infected mice (Mus musculus) at 640 mg/kg subcutaneous dose over 72 hr
In short: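 Mice infected with drug-sensitive P. berghei got one subcutaneous dose in sesame or peanut oil 72 h postinfection. Read-out is the number of mice alive at 60 days postinfection, termed "cured", without subinoculation to confirm parasitological cure. Groups of five per dose, or 10 where indicated.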

Plasmodium berghei [16] = experiment: Antimalarial activity as change in MST for drug-sensitive Plasmodium berghei infected mice (Mus musculus) after 72 hrs at 320 mg/kg subcutaneous dose
Plasmodium berghei [17] = experiment: Antimalarial activity as toxic deaths 2-5 days post infection for drug-sensitive Plasmodium berghei infected mice (Mus musculus) at 640 mg/kg subcutaneous dose over 72 hr
In short: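 P. berghei (drug-sensitive) infected mice dosed once subcutaneously 72 h postinfection, compound in sesame or peanut oil. Read-out is the count of deaths on days 2–5 after infection, attributed to drug toxicity. Five animals per dose level, or 10 where indicated.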

Plasmodium berghei [18] = experiment: Antimalarial activity as change in MST against drug-sensitive Plasmodium berghei infected mice (Mus musculus) at 160 mg/kg subcutaneous dose after 72 hr
Pseudomonas aeruginosa [19] = experiment: Compound was tested in vitro against Pseudomonas aeruginosa 28. by gradient-plate test.; in short: as §1

Compound | MIC (Escherichia coli [1]) [µg/mL] | Delta MST (Plasmodium berghei [2]) [days] | Delta MST (Plasmodium berghei [4]) [days] | Delta MST (Plasmodium berghei [5]) [days] | Delta MST (Plasmodium berghei [6]) [days] | Delta MST (Plasmodium berghei [7]) [days] | MIC (Shigella sonnei) [µg/mL] | MIC (Staphylococcus aureus [8]) [µg/mL] | MIC (Enterococcus faecalis) [µg/mL] | MIC (Staphylococcus aureus [9]) [µg/mL] | MIC (Pseudomonas aeruginosa [10]) [µg/mL] | Delta MST (Plasmodium berghei [11]) [days] | Delta MST (Plasmodium berghei [12]) [days] | MIC [13] [µg/mL] | other results
Nc1nc(N)c2cc(S(=O)(=O)Nc3ccc4ccccc4c3)ccc2n1 | > 25 | 0.3 | 5.3 | 0.3 | 1.5 | 1.1 | > 25 | > 25 | 5 (≈ 13.7 µM) | > 25 | > 25 | – | – | – | Delta MST (Plasmodium berghei [3]): 0.5 days
CC(C)N(C)S(=O)(=O)c1ccc2nc(N)nc(N)c2c1 | – | – | – | 0.5 | 6.9 | 7.3 | – | – | – | – | – | 0.7 | – | – | Delta MST (Plasmodium berghei [3]): 4 days
CN(c1ccccc1)S(=O)(=O)c1ccc2nc(N)nc(N)c2c1 | > 25 | 0.5 | 13.9 | 0.5 | 11.5 | 8.3 | > 25 | > 25 | > 25 | > 25 | > 25 | – | 3.1 | > 25 | –
CCN(CC)CCN(C)S(=O)(=O)c1ccc2nc(N)nc(N)c2c1 | – | – | 0.3 | – | – | 0.3 | > 25 | > 25 | 20 (≈ 56.7 µM) | > 25 | > 25 | 0.1 | – | > 25 | MIC (Escherichia coli [14]): > 25 µg/mL
Nc1nc(N)c2cc(S(=O)(=O)Nc3cccc(Br)c3)ccc2n1 | > 25 | – | 4.1 | 0.3 | 1.7 | 0.5 | > 25 | > 25 | > 25 | > 25 | > 25 | 0.3 | 0.5 | > 25 | –
Nc1nc(N)c2cc(S(=O)(=O)N3CCCCC3)ccc2n1 | – | 4.4 | – | 1.1 | 12.9 | 10.2 | 0.5 (≈ 1.63 µM) | < 0.25 | < 0.25 | < 0.25 | > 25 | – | 4.7 | 10 (≈ 32.5 µM) | MIC (Escherichia coli [14]): < 0.25 µg/mL; survivors at day 60 (Plasmodium berghei [15]): 5
Nc1nc(N)c2cc(S(=O)(=O)N3CCSCC3)ccc2n1 | 2 (≈ 6.15 µM) | – | 12.6 | 1.7 | – | 8.3 | 2 (≈ 6.15 µM) | < 0.25 | < 0.25 | < 0.25 | > 25 | 2.5 | 3.5 | > 25 | Delta MST (Plasmodium berghei [16]): 9.6 days
Nc1nc(N)c2cc(S(=O)(=O)N3CCC(N4CCCCC4)CC3)ccc2n1 | > 25 | – | 3.9 | – | 2.1 | 0.7 | > 25 | > 25 | > 25 | > 25 | > 25 | 0.3 | 0.5 | > 25 | –
Nc1nc(N)c2cc(S(=O)(=O)Nc3ccc(Cl)cc3)ccc2n1 | – | – | 13.9 | 0.5 | 14.7 | 9.3 | – | – | – | – | – | 0.7 | 4.9 | – | –
Cc1c(S(=O)(=O)N(C)C)ccc2nc(N)nc(N)c12 | < 0.25 | 1.1 | – | – | – | – | 1.5 (≈ 5.33 µM) | 2 (≈ 7.11 µM) | < 0.25 | 2.5 (≈ 8.89 µM) | > 25 | – | – | > 25 | toxic deaths (Plasmodium berghei [17]): 5
CN(Cc1ccc(Cl)c(Cl)c1)S(=O)(=O)c1ccc2nc(N)nc(N)c2c1 | > 25 | 0.3 | 9.5 | 0.3 | 4.1 | 0.5 | > 25 | > 25 | > 25 | > 25 | > 25 | – | 0.5 | > 25 | –
Nc1nc(N)c2cc(S(=O)(=O)N3CCCCC3Cc3ccccc3)ccc2n1 (stereo unspecified) | > 25 | – | 0.5 | – | – | 0.3 | > 25 | 2 (≈ 5.03 µM) | < 0.25 | > 25 | > 25 | 0.3 | – | > 25 | –
CCCN(CCC)S(=O)(=O)c1ccc2nc(N)nc(N)c2c1 | – | – | 1.3 | – | – | – | – | – | – | – | – | 0.3 | – | – | Delta MST (Plasmodium berghei [18]): 0.4 days
CCOC(=O)N1CCN(S(=O)(=O)c2ccc3nc(N)nc(N)c3c2)CC1 | > 25 | – | – | 0.1 | 4.7 | 4.1 | > 25 | 2 (≈ 5.26 µM) | 2 (≈ 5.26 µM) | > 25 | > 25 | 0.2 | 0.5 | > 25 | survivors at day 60 (Plasmodium berghei [15]): 4
CCN(CC)S(=O)(=O)c1ccc2nc(N)nc(N)c2c1Cl | > 25 | – | – | – | 18.9 | – | > 25 | 10 (≈ 30.3 µM) | < 0.25 | > 25 | > 25 | 2.3 | 4.3 | > 25 | toxic deaths (Plasmodium berghei [17]): 5; Delta MST (Plasmodium berghei [18]): 14.9 days
Nc1nc(N)c2cc(S(=O)(=O)N(CCO)CCO)ccc2n1 | – | 0.3 | 8.1 | 0.3 | 4.1 | 1.3 | – | – | – | – | – | – | 0.5 | – | –
CN(c1cccc(Cl)c1)S(=O)(=O)c1ccc2nc(N)nc(N)c2c1 | > 25 | – | 11.9 | 0.3 | 6.9 | 4.5 | > 25 | > 25 | > 25 | > 25 | – | 0.3 | 0.5 | > 25 | MIC (Pseudomonas aeruginosa [19]): > 25 µg/mL

Reference: ChEMBL document CHEMBL1122803, “Folate antagonists. 22. Antimalarial and antibacterial effects of 2,4-diamino-6-quinazolinesulfonamides” (1984)
